Experimental data reported in ChEMBL document CHEMBL3045252, “Stereoselective syntheses of all stereoisomers of lariciresinol and their plant growth inhibitory activities” (J Agric Food Chem, 2011).

Columns and labels:
Lolium multiflorum [1] = test: Plant growth regulatory activity in Lolium multiflorum (Italian ryegrass ) assessed as inhibition of shoot length at 1x10'-3 M at 20 degC measured after 5 days; type: functional; conditions: 120 h, read-out: GI
Outline: (§1)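 Paper was pre-wetted with 500 μL acetone solution (6.0 × 10^-3 to 6.0 × 10^-8 M) and dried, then 3 mL water added to a final 1.0 × 10^-3 to 1.0 × 10^-8 M. Sealed dishes kept dark at 20 °C. Root and shoot lengths read against a negative control. Mean ± SEM; three experiments below 10^-3 M. One-way ANOVA with Tukey post-test.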

Lolium multiflorum [2] = test: Plant growth regulatory activity in Lolium multiflorum (Italian ryegrass) assessed as inhibition of root growth at 1x10'-3 M at 20 degC measured after 5 days; type: functional; conditions: 120 h, read-out: GI; outline: as §1
Lactuca sativa [3] = test: Plant growth regulatory activity in lettuce Lactuca sativa (lettuce) assessed as inhibition of shoot length at 1 mM at 20 degC measured after 3 days; type: functional; conditions: 72 h, read-out: GI
Outline: (§2)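 Paper was treated with acetone solution and dried, then 3 mL water added to a final 1 × 10^-3 M. Sealed dishes kept dark at 20 °C. Root and shoot lengths expressed as growth relative to the negative control. Mean ± SEM. One-way ANOVA with Tukey post-test.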

Lactuca sativa [4] = test: Plant growth regulatory activity in lettuce Lactuca sativa (lettuce) assessed as inhibition of root growth at 1 mM at 20 degC measured after 3 days; type: functional; conditions: 72 h, read-out: GI; outline: as §2
Lolium multiflorum [5] = test: Inhibition of seed germination in Lolium multiflorum (Italian ryegrass) seed assessed as seed germination rate (reference value: 90.3 +/- 1.40%); type: functional
Lolium multiflorum [6] = test: Inhibition of germination in Lolium multiflorum (Italian ryegrass) seed assessed as growth rate of germinated grass root; type: functional
Lolium multiflorum [7] = test: Plant growth regulatory activity in Lolium multiflorum (Italian ryegrass) assessed as stimulation of root growth up to 10'--4 to 10^-7 M at 20 degC measured after 5 days; type: functional; outline: as §1
Lolium multiflorum [8] = test: Toxicity in italian ryegrass Lolium multiflorum (Italian ryegrass) assessed as adverse effect up to 10^-7 M; type: organism-based; conditions: in vivo
Lolium multiflorum [9] = test: Plant growth regulatory activity in Lolium multiflorum (Italian ryegrass) assessed as inhibition of shoot length at 1 mM at 20 degC measured after 5 days; type: functional; conditions: 120 h, read-out: GI; outline: as §1

Row | Compound | inhibition of growth at 1000 µM (Lolium multiflorum [1]) | inhibition of growth at 1000 µM (Lolium multiflorum [2]) | inhibition of growth at 1000 µM (Lactuca sativa [3]) | inhibition of growth at 1000 µM (Lactuca sativa [4]) | inhibition (INH) (Lolium multiflorum [5]) | inhibition (INH) (Lolium multiflorum [6]) | Activity (Lolium multiflorum [7]) | Activity (Lolium multiflorum [8]) | inhibition of growth at 1000 µM (Lolium multiflorum [9])
1 | COc1cc(C[C@@H]2CO[C@H](c3ccc(O)c(OC)c3)[C@@H]2CO)ccc1O | < 23% | -30% | -1.6% | -20.7% | – | – | – | – | –
2 | COc1cc(C[C@H]2CO[C@H](c3ccc(O)c(OC)c3)[C@@H]2CO)ccc1O | – | -48.2% | -1.6% | -20.7% | 72.5% | -35.4% | 20% | – | –
3 | COc1cc(C[C@@H]2CO[C@@H](c3ccc(O)c(OC)c3)[C@H]2CO)ccc1O | – | – | -32.3% | – | – | – | – | – | –
4 | COc1cc(C[C@H]2CO[C@@H](c3ccc(O)c(OC)c3)[C@@H]2CO)ccc1O | – | – | -1.6% | -20.7% | – | – | – | Non-toxic | –
5 | COc1cc(C[C@@H]2CO[C@H](c3ccc(O)c(OC)c3)[C@H]2CO)ccc1O | – | – | -1.6% | -20.7% | – | – | – | Non-toxic | –
6 | COc1cc(C[C@H]2CO[C@@H](c3ccc(O)c(OC)c3)[C@H]2CO)ccc1O | < 23% | -30% | -1.6% | -20.7% | – | – | – | – | –
7 | COc1cc(C[C@@H]2CO[C@@H](c3ccc(O)c(OC)c3)[C@@H]2CO)ccc1O [(-)-Lariciresinol] | – | -44.3% | -13.3% | -8.2% | 80% | -57.2% | – | – | -17.1%
8 | COc1cc(C[C@H]2CO[C@H](c3ccc(O)c(OC)c3)[C@H]2CO)ccc1O [LARICIRESINOL] | – | -29.3% | -22% | -14.4% | 72.5% | -40.7% | – | – | –
